System: Trypanosoma cruzi
Experiment: Antitrypanosomal activity against bloodstream trypomastigote stage of Trypanosoma cruzi Y measured after 24 hrs by light microscopic analysis
Assay type: functional, organism-based
Details: not given
Outline: (§1)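 Y strain bloodstream trypomastigotes from heart puncture of infected mice, at 5x10⁶/mL in RPMI 1640 with 5% FBS. Incubated at 37℃ with 0–50 µM for 2 or 24 h. […] Mean ± SD.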
Compound `Cc1n[nH]c2c1[C@@H](c1ccc(OCc3cccc(F)c3)cc1)S[C@@H](C)C(=O)N2` has an EC50 of 47 µM.

System: not listed separately
Experiment: Selectivity index, ratio of LC50 for mouse L929 cells by Alamarblue assay to EC50 for Trypanosoma cruzi Tulahuen trypomastigote forms
Assay type: toxicity
Details: read-out: Selectivity Index
In the case of `Cc1n[nH]c2c1[C@@H](c1ccc(OCc3cccc(F)c3)cc1)S[C@@H](C)C(=O)N2`, the selectivity ratio is reported as 19.4.

Target: Sterol 14-alpha demethylase (Trypanosoma cruzi (strain CL Brener)) (UniProt Q7Z1V1)
Sequence (Q7Z1V1 whole entry, looked up): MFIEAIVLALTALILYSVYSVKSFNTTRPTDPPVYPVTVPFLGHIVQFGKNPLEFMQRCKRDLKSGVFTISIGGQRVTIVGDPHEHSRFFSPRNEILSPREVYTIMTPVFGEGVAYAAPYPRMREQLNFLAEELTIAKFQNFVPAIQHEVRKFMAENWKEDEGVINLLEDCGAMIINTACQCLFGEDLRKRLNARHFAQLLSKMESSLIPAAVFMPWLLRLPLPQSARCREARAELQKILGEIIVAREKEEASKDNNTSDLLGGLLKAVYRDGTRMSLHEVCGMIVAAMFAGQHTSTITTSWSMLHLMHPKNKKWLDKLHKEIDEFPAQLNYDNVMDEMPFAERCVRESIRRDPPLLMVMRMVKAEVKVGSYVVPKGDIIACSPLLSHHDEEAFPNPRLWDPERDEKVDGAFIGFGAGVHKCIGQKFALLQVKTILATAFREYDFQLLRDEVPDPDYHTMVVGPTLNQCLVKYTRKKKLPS
Experiment: Inhibition of recombinant Trypanosoma cruzi Tulahuen CYP51 expressed in Escherichia coli JM109 cell membranes assessed as residual activity at 0.0005 uM by fluorescence based analysis (reference value: 100%)
Details: not given
Outline: (§2)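 Fluorescence-based functional assay using recombinant T. cruzi (Tulahuen) CYP51. […] Residual activity was measured across a concentration series and fitted to a curve to give the IC50.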
For `CC[C@@H]([C@H](C)O)n1ncn(-c2ccc(N3CCN(c4ccc(OC[C@@H]5CO[C@@](Cn6cncn6)(c6ccc(F)cc6F)C5)cc4)CC3)cc2)c1=O`, the Activity was 100%.

System: not listed separately
Experiment: Selectivity index, ratio of LC50 for mouse L929 cells by light microscopic analysis to EC50 for Trypanosoma cruzi Tulahuen trypomastigote forms
Assay type: toxicity
Details: read-out: Selectivity Index
Work on `Cc1n[nH]c2c1[C@@H](c1ccc(OCc3cccc(F)c3)cc1)S[C@@H](C)C(=O)N2` yielded a selectivity ratio of 19.4.

System: Trypanosoma cruzi
Experiment: Antitrypanosomal activity against Trypanosoma cruzi Tulahuen trypomastigote forms infected in mouse L929 cells assessed as reduction in infection level at 10 to 12 uM after 96 hrs by beta-galactosidase reporter gene assay relative to control
Assay type: functional
Design: scale not given: the % may be the effect or the level left
Details: not given
Outline: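 L929 cells infected 2 h with tissue culture-derived β-galactosidase-expressing Tulahuen trypomastigotes at 10:1 parasite/host cell ratio, rinsed, and held 48 h at 37℃. Single fixed concentration (10-12 µM) then applied, 96 h. Absorbance read at 570 nm; growth inhibition expressed relative to untreated cells. DMSO not above 0.6 %.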
`Cc1n[nH]c2c1[C@@H](c1ccc(OC(C)C)cc1)S[C@@H](C)C(=O)N2` gave an Activity of 0%.
For `Cc1n[nH]c2c1[C@@H](c1ccc(OCc3ccc(F)cc3)cc1)S[C@@H](C)C(=O)N2`, the Activity was 32.42%.
Compound `COc1cc([C@H]2S[C@@H](C)C(=O)Nc3[nH]nc(C)c32)ccc1OCc1ccc(C)cc1` has an Activity of 1.98%.
Work on `Cc1n[nH]c2c1[C@@H](c1ccc(OCc3cccc(F)c3)cc1)S[C@@H](C)C(=O)N2` yielded an Activity of 70.68%.

System: not listed separately
Experiment: Cytotoxicity against mouse L929 cells assessed as reduction in cell viability after 96 hrs by light microscopic analysis
Assay type: cell-based
Details: read-out: LC50
Outline: (§3)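 L929 fibroblasts (4x10^3 cells/well) in RPMI 1640 with 10% FBS, incubated at 37°C with increasing concentrations for 96 h. Viability was read with AlamarBlue (6 h incubation, absorbance at 600 nm) and confirmed by light microscopy.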
In the case of `Cc1n[nH]c2c1[C@@H](c1ccc(OCc3cccc(F)c3)cc1)S[C@@H](C)C(=O)N2`, the CC50 at 96 h is reported as 103 µM.

System: Trypanosoma cruzi
Experiment: Antitrypanosomal activity against Trypanosoma cruzi Tulahuen trypomastigote forms infected in mouse L929 cells assessed as reduction in parasite load after 96 hrs by beta-galactosidase reporter gene assay
Assay type: functional, organism-based
Details: L929, 96 h
Outline: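 L929 cells infected 2 h with tissue culture-derived Tulahuen β-galactosidase trypomastigotes (10:1 parasite/host cell), rinsed with saline, and left 48 h at 37℃. Increasing non-toxic concentrations applied for 96 h. Absorbance read at 570 nm, % growth inhibition versus untreated cells, EC50 derived; mean ± SD. DMSO not above 0.6 %.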
Compound `Cc1n[nH]c2c1[C@@H](c1ccc(OCc3cccc(F)c3)cc1)S[C@@H](C)C(=O)N2` has an EC50 of 5.32 µM.

System: not listed separately
Experiment: Selectivity index, ratio of LC50 for Swiss Webster mouse cardiac cells by prestoblue assay to EC50 for bloodstream trypomastigote stage of Trypanosoma cruzi Y measured after 24 hrs
Assay type: toxicity
Details: read-out: Selectivity Index
Outline: (§4)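 The ratio is cardiac-cell LC50 (24 h) over the 24 h EC50 against Y-strain bloodstream trypomastigotes. Trypomastigotes (5x10^6/mL) were exposed to 0-50 µM at 37°C in RPMI with 5% FBS. Surviving parasites were counted in a Neubauer chamber, and the EC50 is the concentration halving the parasite number.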
Work on `Cc1n[nH]c2c1[C@@H](c1ccc(OCc3cccc(F)c3)cc1)S[C@@H](C)C(=O)N2` yielded a selectivity ratio at 24 h of 3.71.

System: not listed separately
Experiment: Cytotoxicity against Swiss Webster mouse cardiac cells assessed as reduction in cell viability after 24 hrs by light microscopic analysis
Assay type: cell-based, Cardiac Muscle Cell
Details: read-out: LC50
Outline: (§5)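 Primary cardiac cells from Swiss Webster mouse embryos, cultured at 37°C in DMEM with 5% FBS, CaCl2, glutamine and chick embryo extract. Uninfected cultures were exposed to increasing concentrations for 24 h. Viability was read with PrestoBlue (5 h incubation, absorbance at 570 nm) and checked by light microscopy for morphology.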
`Cc1n[nH]c2c1[C@@H](c1ccc(OCc3cccc(F)c3)cc1)S[C@@H](C)C(=O)N2` gave a CC50 at 24 h of 94 µM.

System: not listed separately
Experiment: Cytotoxicity against mouse L929 cells assessed as reduction in cell viability after 96 hrs by Alamarblue assay
Assay type: cell-based
Details: read-out: LC50
Outline: as §3
Compound `Cc1n[nH]c2c1[C@@H](c1ccc(OCc3cccc(F)c3)cc1)S[C@@H](C)C(=O)N2` has a CC50 at 96 h of 103 µM.

System: Trypanosoma cruzi
Experiment: Antitrypanosomal activity against bloodstream trypomastigote stage of Trypanosoma cruzi Y measured after 2 hrs by light microscopic analysis
Assay type: functional, organism-based
Details: not given
Outline: as §1
With `Cc1n[nH]c2c1[C@@H](c1ccc(OCc3cccc(F)c3)cc1)S[C@@H](C)C(=O)N2` the EC50 was greater than 50 µM.

Target: Sterol 14-alpha demethylase (Trypanosoma cruzi (strain CL Brener)) (UniProt Q7Z1V1)
Experiment: Inhibition of recombinant Trypanosoma cruzi Tulahuen CYP51 expressed in Escherichia coli JM109 cell membranes assessed as residual activity at 0.00165 uM by fluorescence based analysis (reference value: 100%)
Details: not given
Outline: as §2
For `CC[C@@H]([C@H](C)O)n1ncn(-c2ccc(N3CCN(c4ccc(OC[C@@H]5CO[C@@](Cn6cncn6)(c6ccc(F)cc6F)C5)cc4)CC3)cc2)c1=O`, the Activity was 98.4%.

Target: Sterol 14-alpha demethylase (Trypanosoma cruzi (strain CL Brener)) (UniProt Q7Z1V1)
Experiment: Inhibition of recombinant Trypanosoma cruzi Tulahuen CYP51 expressed in Escherichia coli JM109 cell membranes assessed as residual activity at 0.05 uM by fluorescence based analysis (reference value: 100%)
Details: not given
Outline: as §2
For `CC[C@@H]([C@H](C)O)n1ncn(-c2ccc(N3CCN(c4ccc(OC[C@@H]5CO[C@@](Cn6cncn6)(c6ccc(F)cc6F)C5)cc4)CC3)cc2)c1=O`, the Activity was 32%.

Target: Sterol 14-alpha demethylase (Trypanosoma cruzi (strain CL Brener)) (UniProt Q7Z1V1)
Experiment: Inhibition of recombinant Trypanosoma cruzi Tulahuen CYP51 expressed in Escherichia coli JM109 cell membranes assessed as residual activity at 0.5 uM by fluorescence based analysis (reference value: 100%)
Details: not given
Outline: as §2
Work on `CC[C@@H]([C@H](C)O)n1ncn(-c2ccc(N3CCN(c4ccc(OC[C@@H]5CO[C@@](Cn6cncn6)(c6ccc(F)cc6F)C5)cc4)CC3)cc2)c1=O` yielded an Activity of 0%.

Target: Sterol 14-alpha demethylase (Trypanosoma cruzi (strain CL Brener)) (UniProt Q7Z1V1)
Experiment: Inhibition of recombinant Trypanosoma cruzi Tulahuen CYP51 expressed in Escherichia coli JM109 cell membranes assessed as residual activity at 0.17 uM by fluorescence based analysis (reference value: 100%)
Details: not given
Outline: as §2
In the case of `CC[C@@H]([C@H](C)O)n1ncn(-c2ccc(N3CCN(c4ccc(OC[C@@H]5CO[C@@](Cn6cncn6)(c6ccc(F)cc6F)C5)cc4)CC3)cc2)c1=O`, the Activity is reported as 0%.

Target: Sterol 14-alpha demethylase (Trypanosoma cruzi (strain CL Brener)) (UniProt Q7Z1V1)
Experiment: Inhibition of recombinant Trypanosoma cruzi Tulahuen CYP51 expressed in Escherichia coli JM109 cell membranes assessed as residual activity at 0.005 uM by fluorescence based analysis (reference value: 100%)
Details: not given
Outline: as §2
`CC[C@@H]([C@H](C)O)n1ncn(-c2ccc(N3CCN(c4ccc(OC[C@@H]5CO[C@@](Cn6cncn6)(c6ccc(F)cc6F)C5)cc4)CC3)cc2)c1=O` gave an Activity of 92.8%.

Target: Sterol 14-alpha demethylase (Trypanosoma cruzi (strain CL Brener)) (UniProt Q7Z1V1)
Experiment: Inhibition of recombinant Trypanosoma cruzi Tulahuen CYP51 expressed in Escherichia coli JM109 cell membranes assessed as residual activity at 0.0165 uM by fluorescence based analysis (reference value: 100%)
Details: not given
Outline: as §2
For `CC[C@@H]([C@H](C)O)n1ncn(-c2ccc(N3CCN(c4ccc(OC[C@@H]5CO[C@@](Cn6cncn6)(c6ccc(F)cc6F)C5)cc4)CC3)cc2)c1=O`, the Activity was 71.9%.

System: not listed separately
Experiment: Selectivity index, ratio of LC50 for Swiss Webster mouse cardiac cells by light microscopic analysis to EC50 for bloodstream trypomastigote stage of Trypanosoma cruzi Y measured after 24 hrs
Assay type: toxicity
Details: read-out: Selectivity Index
Outline: as §4
With `Cc1n[nH]c2c1[C@@H](c1ccc(OCc3cccc(F)c3)cc1)S[C@@H](C)C(=O)N2` the selectivity ratio at 24 h was 3.71.

System: not listed separately
Experiment: Cytotoxicity against Swiss Webster mouse cardiac cells assessed as reduction in cell viability after 24 hrs by prestoblue assay
Assay type: cell-based, Cardiac Muscle Cell
Details: read-out: LC50
Outline: as §5
For `Cc1n[nH]c2c1[C@@H](c1ccc(OCc3cccc(F)c3)cc1)S[C@@H](C)C(=O)N2`, the CC50 at 24 h was 94 µM.
